Measurements taken from ChEMBL document CHEMBL1799942, “Design, synthesis and antifungal activities of novel 1,2,4-triazole derivatives” (2011).
Values after ≈ are worked out from the molar mass of the structure shown.

Experiments:
Format in all cases: functional
[1] = system: Candida albicans; experiment: Antifungal activity against Candida albicans ATCC Y0109 after 24 hrs by micro-broth dilution method; conditions: ATCC Y0109, 24 h
Summary of the method: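 Micro-broth dilution per NCCLS M27-A2 on the quality-control standard strain ATCC Y0109, included in each assay. Compounds were dissolved in DMSO, serially diluted in growth medium, inoculated and incubated at 35 °C, with growth read at 24 h. MIC80 is the first well showing roughly 80% growth reduction versus the drug-free well.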

[2] = system: Candida parapsilosis; experiment: Antifungal activity against Candida parapsilosis ATCC 0306392 by micro-broth dilution method; conditions: Lodderomyces parapsilosis
Summary of the method: (§1)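 Micro-broth dilution per NCCLS M27-A2. The C. parapsilosis strain is the ATCC 0306392 quality-control standard tested in each assay; the C. tropicalis strain is a clinical isolate. Compounds were in DMSO, serially diluted in growth medium, inoculated and incubated at 35 °C. MIC80 is the first well with about 80% growth reduction relative to the drug-free well.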

[3] = system: Candida tropicalis; experiment: Antifungal activity against Candida tropicalis by micro-broth dilution method; summary of the method: as §1
[4] = system: Cryptococcus neoformans; experiment: Antifungal activity against Cryptococcus neoformans ATCC BLS108 after 72 hrs by micro-broth dilution method; conditions: ATCC BLS108, 72 h
Summary of the method: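 NCCLS M27-A2 microdilution on the ATCC BLS108 quality-control strain, tested in every assay. Compounds were taken up in DMSO, serially diluted in growth medium, inoculated and incubated at 35 °C. Growth was scored at 72 h. MIC80 is the first well with about 80% lower growth than the drug-free control well.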

[5] = system: Aspergillus fumigatus; experiment: Antifungal activity against Aspergillus fumigatus after 7 days by micro-broth dilution method; conditions: 168 h
Summary of the method: (§2)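 Broth microdilution following the NCCLS yeast reference method (M27-A2), run on clinical isolates of filamentous fungi. Compounds were dissolved in DMSO, serially diluted in growth medium, inoculated and incubated at 35 °C. Growth was read at 7 days. MIC80 is the first well with about 80% less growth than the drug-free well.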

[6] = system: Trichophyton rubrum; experiment: Antifungal activity against Trichophyton rubrum after 7 days by micro-broth dilution method; conditions: 168 h; summary of the method: as §2
[7] = Antifungal activity against Fonsecaea compacta by micro-broth dilution method; summary of the method: as §2
[8] = system: Nannizzia gypsea; experiment: Antifungal activity against Microsporum gypseum after 7 days by micro-broth dilution method; conditions: 168 h; summary of the method: as §2

| Compound | MIC80 [1] [µg/mL] | MIC80 [2] [µg/mL] | MIC80 [3] [µg/mL] | MIC80 [4] [µg/mL] | MIC80 [5] [µg/mL] | MIC80 [6] [µg/mL] | MIC80 [7] [µg/mL] | MIC80 [8] [µg/mL] |
| --- | --- | --- | --- | --- | --- | --- | --- | --- |
| CCCCCCC(=O)Nc1ccc(N2CCN(CC(O)(Cn3cncn3)c3ccc(F)cc3F)CC2)c(F)c1 (racemic) | 0.00097 (≈ 0.00178 µM) | 0.0625 (≈ 0.115 µM) | 0.0625 (≈ 0.115 µM) | 0.0625 (≈ 0.115 µM) | 1 (≈ 1.84 µM) | 0.0156 (≈ 0.0286 µM) | 0.25 (≈ 0.459 µM) | 0.0625 (≈ 0.115 µM) |
| CCCCCCCC(=O)Nc1ccc(N2CCN(CC(O)(Cn3cncn3)c3ccc(F)cc3F)CC2)c(F)c1 (racemic) | 0.0625 (≈ 0.112 µM) | 0.0625 (≈ 0.112 µM) | 0.0625 (≈ 0.112 µM) | 0.25 (≈ 0.448 µM) | 1 (≈ 1.79 µM) | 0.0039 (≈ 0.00698 µM) | 0.25 (≈ 0.448 µM) | 0.0625 (≈ 0.112 µM) |
| O=C(Cc1ccccc1)Nc1ccc(N2CCN(CC(O)(Cn3cncn3)c3ccc(F)cc3F)CC2)c(F)c1 (racemic) | 0.0156 (≈ 0.0283 µM) | 0.0625 (≈ 0.114 µM) | 0.0625 (≈ 0.114 µM) | 1 (≈ 1.82 µM) | 64 (≈ 116 µM) | 0.0039 (≈ 0.00708 µM) | 0.0625 (≈ 0.114 µM) | 0.0156 (≈ 0.0283 µM) |
| C[C@@H]1[C@H](O)[C@@H](C)/C=C/C=C/C=C/C=C/C=C/C=C/C=C/[C@H](O[C@@H]2O[C@H](C)[C@@H](O)[C@H](N)[C@@H]2O)C[C@@H]2O[C@](O)(C[C@@H](O)C[C@@H](O)[C@H](O)CC[C@@H](O)C[C@@H](O)CC(=O)O[C@H]1C)C[C@H](O)[C@H]2C(=O)O [AMPHOTERICIN B] | 1 (≈ 1.08 µM) | 0.0156 (≈ 0.0169 µM) | 0.0625 (≈ 0.0676 µM) | 1 (≈ 1.08 µM) | 4 (≈ 4.33 µM) | 1 (≈ 1.08 µM) | 16 (≈ 17.3 µM) | 0.0039 (≈ 0.00422 µM) |
| OC(Cn1cncn1)(Cn1cncn1)c1ccc(F)cc1F [FLUCONAZOLE] | 4 (≈ 13.1 µM) | 1 (≈ 3.27 µM) | 1 (≈ 3.27 µM) | 1 (≈ 3.27 µM) | 64 (≈ 209 µM) | 0.25 (≈ 0.816 µM) | 16 (≈ 52.2 µM) | 0.25 (≈ 0.816 µM) |
| CCC(C)n1ncn(-c2ccc(N3CCN(c4ccc(OCC5COC(Cn6cncn6)(c6ccc(Cl)cc6Cl)O5)cc4)CC3)cc2)c1=O (centres undefined) [ITRACONAZOLE] | 1 (≈ 1.42 µM) | 0.25 (≈ 0.354 µM) | 0.25 (≈ 0.354 µM) | 1 (≈ 1.42 µM) | 1 (≈ 1.42 µM) | 0.0156 (≈ 0.0221 µM) | 0.25 (≈ 0.354 µM) | 0.0156 (≈ 0.0221 µM) |
| CC(=O)N1CCN(c2ccc(OCC3COC(Cn4ccnc4)(c4ccc(Cl)cc4Cl)O3)cc2)CC1 (centres undefined) [KETOCONAZOLE] | 0.0625 (≈ 0.118 µM) | 0.0625 (≈ 0.118 µM) | 0.0625 (≈ 0.118 µM) | 0.0625 (≈ 0.118 µM) | 1 (≈ 1.88 µM) | 0.0625 (≈ 0.118 µM) | 0.0625 (≈ 0.118 µM) | 0.0039 (≈ 0.00734 µM) |
| C[C@@H](c1ncncc1F)[C@](O)(Cn1cncn1)c1ccc(F)cc1F [VORICONAZOLE] | 0.0156 (≈ 0.0447 µM) | 1 (≈ 2.86 µM) | 0.25 (≈ 0.716 µM) | 0.0156 (≈ 0.0447 µM) | > 64 | 0.0039 (≈ 0.0112 µM) | 0.0156 (≈ 0.0447 µM) | 0.0039 (≈ 0.0112 µM) |
